Publication PMC2121072 (The Journal of Cell Biology, 1996)

Assays:
fusion proteins = test: Competition of labeled ATP binding to fusion proteins; conditions: excess of cold, nonlabeled competitor nucleotide
[1] = molecular target: T1, GST-PDZ 1+2+3 fusion protein of hDlg (Homo sapiens, UniProt Q12959); test: Solution nitrocellulose filter ATP-binding assay, GST-PDZ1+2+3 of hDlg; conditions: Scatchard analysis, Fig. 4 inset
In short: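 Scatchard: 2.0 µg glutathione-eluted, dialysed GST-PDZ1+2+3 incubated in solution with increasing ATP concentrations plus [γ-32P]ATP, 3 h on ice in Hepes pH 7.6 buffer containing 1.0 mM MgCl2. Bound label captured on nitrocellulose filter, washed, scintillation-counted. Parallel GST control at each ATP concentration; cold ATP quantified by absorbance at 259 nm; each value is the average of duplicates.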

PDZ 3 domain of hDlg = test: Solution filter ATP-binding assay, PDZ3 of hDlg; design: species or system human; conditions: 100 nM cold ATP, pH 7.6, 3 h on ice, Fig. 3 B
In short: (§1)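 Solution assay: purified protein (GST fusions eluted from glutathione beads with 5.0 mM reduced glutathione, then dialysed into binding buffer) incubated with [γ-32P]ATP (100-500 nCi) plus 100 nM cold ATP. Buffer: 10 mM Hepes pH 7.6, 50 mM KCl, 75 mM NaCl, 1.0 mM MgCl2, 1.0 mM EGTA. Incubated 3 h on ice, filtered through nitrocellulose, washed, scintillation-counted. GST or BSA nonspecific controls; duplicate or triplicate.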

[2] = molecular target: T1, GST-PDZ 1+2+3 fusion protein of hDlg; test: Surface plasmon resonance; format: binding; conditions: 0.5 or 2.0 mM ATP-Mg2+ complex; orientation of the experiment not stated; data not shown
[3] = system: GST-PDZ3 fusion protein of Dlg; test: In vitro ATP binding, Dlg GST-PDZ3; design: species or system Drosophila; conditions: data not shown
In short: as §1

PDZ domains = test: Nucleotide binding with radiolabeled GTP; conditions: data not shown

T1 sequence (Q12959 201-584): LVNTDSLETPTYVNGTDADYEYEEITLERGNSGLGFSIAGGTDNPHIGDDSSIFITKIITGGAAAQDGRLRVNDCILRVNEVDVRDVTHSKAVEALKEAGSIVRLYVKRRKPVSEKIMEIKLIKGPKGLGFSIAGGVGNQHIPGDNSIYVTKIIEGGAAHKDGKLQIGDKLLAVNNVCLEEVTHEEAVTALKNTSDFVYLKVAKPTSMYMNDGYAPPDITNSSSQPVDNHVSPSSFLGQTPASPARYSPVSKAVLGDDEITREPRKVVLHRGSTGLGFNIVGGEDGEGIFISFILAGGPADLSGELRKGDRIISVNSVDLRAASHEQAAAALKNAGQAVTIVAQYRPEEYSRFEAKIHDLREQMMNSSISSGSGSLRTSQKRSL

binding of labeled ATP in presence of competitor (fusion proteins) | ATP binding sites (Scatchard) [1] | ATP binding (PDZ 3 domain of hDlg) | effect of ATP on GST-PDZ 1+2+3 / Kv1.4 peptide binding affinity [2] | ATP binding [3] | binding of radiolabeled GTP (PDZ domains) | Compound
failed | single class of binding sites | inactive for ATP binding | No effect on the binding affinity | binds ATP in vitro |  | Nc1ncnc2c1ncn2[C@@H]1O[C@H](COP(=O)(O)OP(=O)(O)OP(=O)(O)O)[C@@H](O)[C@H]1O [ATP]
succeeded |  |  |  |  | no binding | Nc1nc2c(ncn2[C@@H]2O[C@H](COP(=O)(O)OP(=O)(O)OP(=O)(O)O)[C@@H](O)[C@H]2O)c(=O)[nH]1 [GTP]
